Reference: publication PMC10246735 (European journal of medicinal chemistry, 2023)

Assays:
[1] = system: LNCaP (AR+) androgen-sensitive human prostate adenocarcinoma cells; assay: MTT antiproliferative activity assay on LNCaP cells; type: cell-based
recombinant CYP3A4 = recombinant CYP3A4 (Homo sapiens, UniProt P08684); assay: Equilibrium spectral titration of recombinant CYP3A4; type: binding; conditions: for high spin content: estimated at the end of equilibrium titrations relative to azamulin-bound CYP3A4 (100% high-spin conversion); for Kd: read-out: S50, ligand concentration at half-saturation (equivalent to Kd), 0.1 M phosphate buffer, pH 7.4; for Kd / nH, Hill coefficient: sigmoidal fittings to titration plots, mean of three ± SD
recombinant CYP3A4, sequence (P08684 whole entry): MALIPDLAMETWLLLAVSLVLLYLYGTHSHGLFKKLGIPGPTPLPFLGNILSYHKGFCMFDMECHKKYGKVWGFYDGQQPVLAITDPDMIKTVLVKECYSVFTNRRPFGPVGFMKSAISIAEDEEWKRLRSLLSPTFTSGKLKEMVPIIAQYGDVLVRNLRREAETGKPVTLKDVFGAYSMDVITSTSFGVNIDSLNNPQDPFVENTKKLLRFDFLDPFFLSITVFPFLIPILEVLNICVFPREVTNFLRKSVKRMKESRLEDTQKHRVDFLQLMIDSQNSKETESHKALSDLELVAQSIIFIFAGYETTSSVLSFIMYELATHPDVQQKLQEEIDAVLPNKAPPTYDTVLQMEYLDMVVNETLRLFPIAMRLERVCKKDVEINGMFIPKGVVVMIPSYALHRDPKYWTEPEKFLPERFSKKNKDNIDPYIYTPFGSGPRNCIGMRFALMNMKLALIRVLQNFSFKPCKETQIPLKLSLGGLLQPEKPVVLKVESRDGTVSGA
Method in brief: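 Codon-optimized full-length human CYP3A4 (1.5–2 μM) in 0.1 M phosphate buffer, pH 7.4, with 20% glycerol and 1 mM dithiothreitol, at ambient temperature. DMSO-dissolved ligand added in small aliquots (final solvent <2%). Titration plots were built from difference absorbance spectra. Sigmoidal fits gave S50 (half-saturation ligand concentration, equivalent to Kd) and Hill coefficient; hyperbolic fits gave Kd.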

[2] = system: PC3 (AR−) androgen-insensitive human prostate adenocarcinoma cells; assay: MTT antiproliferative activity assay on PC3 cells; type: cell-based; conditions: 48 h, read-out: IC50 (concentration of drug inhibiting cell growth by 50%), PC3 (AR−)

SMILES: C[C@]12CCC(=O)C=C1CC[C@@H]1[C@@H]2CC[C@@]2(C)[C@H]1CC[C@@]2(O)C/C=C/C[C@]1(O)CC[C@H]2[C@@H]3CCC4=CC(=O)CC[C@]4(C)[C@H]3CC[C@@]21C [Compound 11, ((E)-17,17’-(but-2-ene-1,4-diyl))bis(androst-4-en-3-one-17β-ol)]
- fold more potent than the reference drug CPA ([1]; LNCaP (AR+) cells, ratio of IC50): ~ 3.5 times
- fold more potent on AR+ LNCaP than AR− PC3 cells ([1]; ratio of IC50 PC3 / LNCaP): ~ 3.7 times
- high spin content (recombinant CYP3A4): 92 ± 4%
- fold higher affinity for CYP3A4 compared to 15 (recombinant CYP3A4; ratio of Kd): 40 fold

SMILES: C=CC[C@]1(O)CC[C@H]2[C@@H]3CCC4=CC(=O)CC[C@]4(C)[C@H]3CC[C@@]21C [Compound 10, 17α-allyl-androst-4-en-3-one-17β-ol]
- high spin content (recombinant CYP3A4): 70 ± 2%
- Kd (recombinant CYP3A4): 22 ± 4 µM
- nH, Hill coefficient (recombinant CYP3A4): 1.52 ± 0.02

SMILES: C=CC[C@]1(O)CC[C@H]2[C@@H]3CC[C@H]4CC(=O)CC[C@]4(C)[C@H]3CC[C@@]21C [Compound 14, 17α-allyl-androst-3-one-17β-ol]
- high spin content (recombinant CYP3A4): 71 ± 3%
- Kd (recombinant CYP3A4): 17 ± 2 µM
- nH, Hill coefficient (recombinant CYP3A4): 1.76 ± 0.06

SMILES: C[C@]12CCC(=O)C[C@@H]1CC[C@@H]1[C@@H]2CC[C@@]2(C)[C@H]1CC[C@@]2(O)C/C=C/C[C@]1(O)CC[C@H]2[C@@H]3CC[C@H]4CC(=O)CC[C@]4(C)[C@H]3CC[C@@]21C [Compound 15, ((E)-17,17’-(but-2-ene-1,4-diyl))bis(androst-3-one-17β-ol)]
- high spin content (recombinant CYP3A4): 33 ± 3%

SMILES: CC(=O)O[C@]1(C(C)=O)CC[C@H]2[C@@H]3C=C(Cl)C4=CC(=O)[C@@H]5C[C@@H]5[C@]4(C)[C@H]3CC[C@@]21C [CPA, cyproterone acetate, reference compound]
- IC50 ([1]; Homo sapiens, LNCaP/AR, 48 h, read-out: IC50 (concentration of drug inhibiting cell growth by 50%), LNCaP (AR+)): 40.7 µM
- IC50 [2]: 84.3 µM
